BindingDB's records for doi:10.1021/jm801330n (University of Siena, 2009)

Molecular target: Reverse transcriptase (Human immunodeficiency virus 1, UniProt Q9WKE8)
Experiment: Binding affinity to HIV1 reverse transcriptase treated for 3 mins by surface plasmon resonance
How it was run: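 Kinetic titration SPR at 25 °C against an RT surface, with an untreated dextran surface as reference. Running buffer: 10 mM Hepes, 150 mM NaCl, 3.4 mM EDTA, 0,01% P20, 4% DMSO, pH 7.5. Five sequential 3-min injections at 50 µL·min^-1 (0.075–1.2 µM, 2-fold steps), each followed by 2-min dissociation, and a final 20-min dissociation. Data were double-referenced.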

COc1ccc([C@@H]2C[C@H]2CSc2nc([C@H](C)c3c(F)cccc3F)c(C)c(=O)[nH]2)cc1
koff: 2.1e-05 s⁻¹
